Measured values as given in ChEMBL document CHEMBL1153955, “Indolylarylsulfones bearing natural and unnatural amino acids. Discovery of potent inhibitors of HIV-1 non-nucleoside wild type and resistant mutant strains reverse transcriptase and coxsackie B4 virus” (J Med Chem, 2009).

Experiments:
[1] = target: Human immunodeficiency virus type 1 reverse transcriptase (Human immunodeficiency virus 1, UniProt Q72547); assay: Inhibition of HIV1 reverse transcriptase p66/p51; conditions: read-out: IC50
[2] = target: Human immunodeficiency virus type 1 reverse transcriptase (Human immunodeficiency virus 1, UniProt Q72547, K103N); assay: Inhibition of HIV1 reverse transcriptase p66/p51 K103N mutant; conditions: read-out: IC50
Outline: (§1)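 Substrate was 0.5 µg poly(rA)/oligo(dT) 10:1 (0.3 µM 3′-OH ends) with 10 µM [³H]dTTP, at 37 °C. Acid-precipitable radioactivity was counted on GF/C filters after TCA washes.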

[3] = tested on: Respiratory syncytial virus; assay: Antiviral activity against RSV Long in human HeLa cells assessed as protection against virus-induced cytopathicity; type: functional, organism-based
Outline: (§2)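 Confluent cell monolayers inoculated with 100 CCID₅₀ virus. After 1-2 h adsorption, residual virus removed and cultures incubated with varying compound concentrations. Cytopathicity scored once it reached completion in untreated infected controls. EC₅₀ = dose reducing virus-induced cytopathogenicity by 50%.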

[4] = tested on: Vesicular stomatitis virus; assay: Antiviral activity against VSV in human HeLa cells assessed as protection against virus-induced cytopathicity; type: functional, organism-based
[5] = tested on: Human immunodeficiency virus 1; assay: Antiviral activity against HIV1 3B in human CEM cells assessed as protection against virus-induced cytopathicity after 4 days; type: functional, organism-based; conditions: Human immunodeficiency virus 1, 3B, CCRF-CEM, 96 h
Outline: (§3)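 CEM cells (~3 × 10⁵ cells/mL) infected with ~100 CCID₅₀ per mL of HIV-1 (IIIB) or HIV-2 (ROD), then seeded into wells containing compound dilutions. After 4 days at 37 °C, syncytium (giant cell) formation was examined microscopically. EC₅₀ = concentration protecting CEM cells from HIV cytopathicity by 50%.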

[6] = tested on: Human immunodeficiency virus 2; assay: Antiviral activity against HIV2 ROD in human CEM cells assessed as protection against virus-induced cytopathicity after 4 days; type: functional, organism-based; conditions: Human immunodeficiency virus 2, ROD, CCRF-CEM, 96 h; outline: as §3
[7] = tested on: L1210; assay: Antiproliferative activity against mouse L1210 cells after 2 days; type: cell-based; conditions: L1210, 48 h
Outline: (§4)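 Cells seeded at 5 × 10⁴ to 7.5 × 10⁴ cells/200 µL with or without serial compound dilutions; incubated at 37 °C for 2 days (L1210) or 3 days (Molt4/C8, CEM). Cell numbers counted with a Coulter counter. CC₅₀ = concentration reducing proliferation by 50% versus untreated controls, read from plots of cell number (% of control) against concentration. Means of at least two independent experiments.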

[8] = Antiproliferative activity against human Molt4/C8 cells after 3 days; type: cell-based; conditions: MOLT-4, 72 h; outline: as §4
[9] = tested on: CCRF-CEM; assay: Antiproliferative activity against human CEM cells after 3 days; type: cell-based; conditions: 72 h; outline: as §4
[10] = target: Human immunodeficiency virus type 1 reverse transcriptase (Human immunodeficiency virus 1, UniProt Q72547, L100I); assay: Inhibition of HIV1 reverse transcriptase p66/p51 L100I mutant; conditions: read-out: IC50; outline: as §1
[11] = target: Human immunodeficiency virus type 1 reverse transcriptase (Human immunodeficiency virus 1, UniProt Q72547, Y181I); assay: Inhibition of HIV1 reverse transcriptase p66/p51 Y181I mutant; conditions: read-out: IC50; outline: as §1
[12] = Cytotoxicity against human HeLa cells assessed as drug level causing microscopically detectable alteration of normal cell morphology after 3 days; type: cell-based
Outline: (§5)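 Serial compound dilutions added to confluent HeLa or Vero monolayers. MCC = minimum concentration causing microscopically detectable alteration of cell morphology after 3 days of incubation.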

[13] = Cytotoxicity against african green monkey Vero cells assessed as drug level causing microscopically detectable alteration of normal cell morphology after 3 days; type: cell-based; conditions: chlorocebus sabaeus; outline: as §5
[14] = tested on: Coxsackievirus B4; assay: Antiviral activity against Coxsackievirus B4 in human HeLa cells assessed as protection against virus-induced cytopathicity; type: functional, organism-based; conditions: Enterovirus B; outline: as §2
[15] = tested on: Coxsackievirus B4; assay: Antiviral activity against Coxsackievirus B4 in african green monkey Vero cells assessed as protection against virus-induced cytopathicity; type: functional, organism-based; conditions: Enterovirus B; outline: as §2
[16] = tested on: Human respirovirus 3; assay: Antiviral activity against Parainfluenza virus type 3 in african green monkey Vero cells assessed as protection against virus-induced cytopathicity; type: functional, organism-based; conditions: Human respirovirus 3, Vero; outline: as §2
[17] = tested on: Mammalian orthoreovirus 1; assay: Antiviral activity against Reovirus 1 in african green monkey Vero cells assessed as protection against virus-induced cytopathicity; type: functional, organism-based; conditions: Mammalian orthoreovirus 1, Vero; outline: as §2
[18] = tested on: Sindbis virus; assay: Antiviral activity against Sindbis virus in african green monkey Vero cells assessed as protection against virus-induced cytopathicity; type: functional, organism-based; outline: as §2
[19] = tested on: Punta Toro virus; assay: Antiviral activity against Punta Toro virus in african green monkey Vero cells assessed as protection against virus-induced cytopathicity; type: functional, organism-based; outline: as §2
[20] = Cytotoxicity against human HEL cells assessed as drug level causing microscopically detectable alteration of normal cell morphology after 3 days; type: cell-based
[21] = tested on: Human alphaherpesvirus 1; assay: Antiviral activity against HSV1 KOS in human HEL cells assessed as protection against virus-induced cytopathicity; type: functional, organism-based; conditions: Human alphaherpesvirus 1, KOS
[22] = tested on: Human alphaherpesvirus 2; assay: Antiviral activity against HSV2 G in human HEL cells assessed as protection against virus-induced cytopathicity; type: functional, organism-based; conditions: Human alphaherpesvirus 2, strain G; outline: as §2
[23] = tested on: Vaccinia virus; assay: Antiviral activity against Vaccinia virus Lederle in human HEL cells assessed as protection against virus-induced cytopathicity; type: functional, organism-based; conditions: Orthopoxvirus vaccinia
[24] = tested on: Vesicular stomatitis virus; assay: Antiviral activity against VSV in human HEL cells assessed as protection against virus-induced cytopathicity; type: functional, organism-based
[25] = tested on: Human alphaherpesvirus 1; assay: Antiviral activity against thymidine kinase deficient and acyclovir resistant HSV1 KOS in human HEL cells assessed as protection against virus-induced cytopathicity; type: functional, organism-based; conditions: Human alphaherpesvirus 1, KOS
[26] = Cytotoxicity against MDCK cells assessed as drug level causing microscopically detectable alteration of normal cell morphology; type: cell-based, Canis lupus familiaris; conditions: dog
[27] = Cytotoxicity against MDCK cells by MTS assay; type: cell-based, Canis lupus familiaris; conditions: dog
[28] = tested on: Influenza A virus; assay: Antiviral activity against influenza H1N1 virus in MDCK cells assessed as reduction of virus-induced cytopathicity by visual cytopathic effect scoring method; type: functional, organism-based
[29] = tested on: Influenza A virus; assay: Antiviral activity against influenza H1N1 virus in MDCK cells assessed as reduction of virus-induced cytopathicity by MTS method; type: functional, organism-based; conditions: Influenza A virus, H1N1, MDCK
[30] = tested on: Influenza A virus H3N2; assay: Antiviral activity against influenza H3N2 virus in MDCK cells assessed as reduction of virus-induced cytopathicity by visual cytopathic effect scoring method; type: functional, organism-based
[31] = tested on: Influenza A virus H3N2; assay: Antiviral activity against influenza H3N2 virus in MDCK cells assessed as reduction of virus-induced cytopathicity by MTS method; type: functional, organism-based
[32] = tested on: Influenza B virus; assay: Antiviral activity against influenza B virus in MDCK cells assessed as reduction of virus-induced cytopathicity by visual cytopathic effect scoring method; type: functional, organism-based
[33] = tested on: Influenza B virus; assay: Antiviral activity against influenza B virus in MDCK cells assessed as reduction of virus-induced cytopathicity by MTS method; type: functional, organism-based
[34] = Cytotoxicity against feline CRFK cells by MTS assay; type: cell-based, Felis catus; conditions: cat
[35] = tested on: Feline coronavirus; assay: Antiviral activity against Feline coronavirus in feline […] cells assessed as inhibition of virus-induced cytopathicity; type: functional, organism-based; conditions: Alphacoronavirus 1
[36] = tested on: Felid alphaherpesvirus 1; assay: Antiviral activity against Feline herpesvirus in feline […] cells assessed as inhibition of virus-induced cytopathicity; type: functional, organism-based

SMILES | IC50 [1] | IC50 [2] | EC50 [3] | EC50 [4] | MCC at 72 h [12] | MCC at 72 h [13] | EC50 [14] | EC50 [15] | EC50 [16] | EC50 [17] | EC50 [18] | EC50 [19] | MCC [26] | CC50 [27] | EC50 [28] | EC50 [29] | EC50 [30] | EC50 [31] | EC50 [32] | EC50 [33] | also measured
Cc1cc(C)cc(S(=O)(=O)c2c(C(=O)N[C@@H](C)CC(N)=O)[nH]c3ccc(Cl)cc23)c1 | 0.315 µM | 1.34 µM |  |  |  |  |  |  |  |  |  |  |  |  |  |  |  |  |  |  | 
Cc1cc(C)cc(S(=O)(=O)c2c(C(=O)NCC(N)=O)[nH]c3ccc(Cl)c(F)c23)c1 | 0.025 µM | 1.04 µM | 16 µM | > 20 µM | 100 µM | > 100 µM | 9 µM | > 20 µM | > 20 µM | > 20 µM | > 20 µM | > 20 µM | 20 µM | 7.6 µM | > 4 µM | > 4 µM | > 4 µM | > 4 µM | > 4 µM | > 4 µM | EC50 [5]: 0.0031 µM; EC50 [6]: > 10 µM; IC50 [7]: 53 µM; IC50 [8]: 34 µM; IC50 [9]: 31 µM; IC50 [10]: 0.319 µM; IC50 [11]: 2.46 µM; MCC at 72 h [20]: 100 µM; EC50 [21]: > 20 µM; EC50 [22]: > 20 µM; EC50 [23]: > 20 µM; EC50 [24]: > 20 µM; EC50 [25]: > 20 µM; CC50 [34]: 71 µM; EC50 [35]: > 20 µM; EC50 [36]: > 20 µM
Cc1cc(C)cc(S(=O)(=O)c2c(C(=O)NC(C)CS(N)(=O)=O)[nH]c3ccc([N+](=O)[O-])cc23)c1 (stereo unspecified) | 0.028 µM | 3.28 µM | > 20 µM | ≥ 20 µM | ≥ 20 µM | ≥ 20 µM | ≥ 20 µM | ≥ 20 µM | > 20 µM | > 20 µM | > 20 µM | > 20 µM | 20 µM | 9.8 µM | > 4 µM | > 4 µM | > 4 µM | > 4 µM | > 4 µM | > 4 µM | EC50 [5]: 0.0042 µM; EC50 [6]: > 10 µM; IC50 [7]: 20 µM; IC50 [8]: 11 µM; IC50 [9]: 15 µM; IC50 [10]: 0.364 µM; IC50 [11]: 26.2 µM; MCC at 72 h [20]: ≥ 20 µM; EC50 [21]: > 20 µM; EC50 [22]: > 20 µM; EC50 [23]: > 20 µM; EC50 [24]: > 20 µM; EC50 [25]: > 20 µM; CC50 [34]: 47.6 µM; EC50 [35]: > 20 µM; EC50 [36]: > 20 µM
Cc1cc(C)cc(S(=O)(=O)c2c(C(=O)N[C@@H](C)C(N)=O)[nH]c3ccc(Cl)cc23)c1 | 0.026 µM | 1.01 µM |  |  |  |  |  |  |  |  |  |  |  |  |  |  |  |  |  |  | 
NC12CC3CC(CC(C3)C1)C2 [AMANTADINE] |  |  |  |  |  |  |  |  |  |  |  |  | > 100 µM | > 100 µM | > 100 µM | > 100 µM | 100 µM | 75.3 µM | > 100 µM | > 100 µM | 
Cc1cc(C)cc(S(=O)(=O)c2c(C(=O)NNC(C)C)[nH]c3ccc(Cl)cc23)c1 | 0.01 µM | 0.8 µM | > 100 µM | > 100 µM | > 100 µM | > 100 µM | > 100 µM | > 100 µM | > 100 µM | > 100 µM | > 100 µM | > 100 µM | 100 µM | > 100 µM | > 20 µM | > 20 µM | > 20 µM | > 20 µM | > 20 µM | > 20 µM | EC50 [5]: 0.0064 µM; EC50 [6]: > 50 µM; IC50 [7]: > 500 µM; IC50 [8]: 432 µM; IC50 [9]: ≥ 500 µM; MCC at 72 h [20]: > 100 µM; EC50 [21]: > 100 µM; EC50 [22]: > 100 µM; EC50 [23]: > 100 µM; EC50 [24]: > 100 µM; EC50 [25]: > 100 µM; CC50 [34]: > 100 µM; EC50 [35]: > 100 µM; EC50 [36]: > 100 µM
Nc1ncnc2c1ncn2C[C@H](O)CO [(S)-DHPA] |  |  | > 250 µM | > 250 µM | > 250 µM | > 250 µM | > 250 µM | > 250 µM | > 250 µM | > 250 µM | > 250 µM | > 250 µM |  |  |  |  |  |  |  |  | 
CC(N)C12CC3CC(CC(C3)C1)C2 (stereo unspecified) [RIMANTADINE] |  |  |  |  |  |  |  |  |  |  |  |  | > 100 µM | > 100 µM | 45 µM | 33.2 µM | > 100 µM | > 100 µM | > 100 µM | > 100 µM | 
